One compound from ChEMBL document CHEMBL4699501, “Dihydrodibenzothiepine: Promising hydrophobic pharmacophore in the influenza cap-dependent endonuclease inhibitor” (Bioorg Med Chem Lett, 2020) can be followed below.

Active and inactive are the calls of the source. No cut-off for these calls is given here.

The test system of this assay is Influenza A virus. Description: Antiviral activity against Influenza A virus (A/WSN/1933(H1N1)) infected in mouse assessed as reduction in viral titer in lung by measuring reduction in virus infectivity in MDCK cells at 5 mg/kg, po administered after 5 days of infection and measured after 24 hrs. Format: functional, organism-based. Put shortly:
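Mice were inoculated with A/WSN/33 at 100 TCID50/mouse. Oral dosing was twice daily (BID), starting 5 days after infection. Lung virus titer (log TCID50/mL) was determined on MDCK cells 24 h after the first dose.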

On to `CCOC(=O)C1=C[C@@H](OC(CC)CC)[C@H](NC(C)=O)[C@@H](N)C1`, for which the result was Active.
